Only some compounds are listed: those with a hit (about 2.3% of all), similar ones and a draw of the others.
PfHsp90 set2 – inhibits growth of yeast expressing Plasmodium falciparum Hsp90; S. cerevisiae expressing PfHsp90, BacTiter-Glo ATP, 48 h; yeast lacking PDR1 and PDR3 efflux regulators; inhibition, % at 9.4 µM; 0.32% of 310,000 active; AID 504621;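 active means every replicate shows inhibition above about 80%, whatever the replicate mean, limit read from the data; inconclusive means mean inhibition reaches the set limit but some replicate falls short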;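 further: 0% = DMSO neutral controls and 100% = 20 µM radicicol positive controls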
Arrestin-AP2 inh – human beta-arrestin and AP2 interaction inhibition; 0.31% of 340,000 active; inhibition, % at 10 µM; FITC-arrestin peptide / GST-AP2 beads, flow cytometry; AP2 beta2 appendage carries R879A mutation;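 active means inhibition above a set limit, near 3 SD of compounds lacking own fluorescence, cut at about 54% in these data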;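 further: plate controls were DMSO wells for no effect and 5 µM unlabelled arrestin peptide for full effect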
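test system = AP2 appendage R879A on GSH beads | buffer or medium = PBS plus Tween 20 (0.05%) and BSA (0.1%) | incubation = 12 min plus 1 h, RT | detection = bead flow cytometry, FITC channel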
PAX8 reporter – lowers PAX8-driven luciferase in RMG-I cells; RMG-I TPO-luciferase reporter, SteadyGlo, 24 h; inhibition, % at 12.6 µM; 1.2% of 360,000 active; AID 652154;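 active means mean replicate inhibition at least 60% with every replicate also reaching 60%; inconclusive means only one of the two criteria is met; inactive means mean below 60% and not all replicates reaching 60%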;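 further: luciferase light reporting Pax8 driven TPO promoter activity; plate controls were median of neutral control wells for no effect and mitoxantrone controls for full effect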
Env fusion inh – HIV envelope-mediated fusion inhibition. inhibition, % at 12.3 µM. HeLa-JRFL Env/CEM21 cell fusion, luciferase. AID 651610. 1.1% of 360,000 active;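 active means mean replicate inhibition score of at least 50 and every replicate individually at or above 50; inconclusive means only one of the two criteria met; inactive means mean below 50 and not all replicates reaching 50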;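 further: 0% = plate neutral controls and 100% = maraviroc near 300 nM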
N-glyco inh – N-linked glycosylation inhibition | D54 ERlucT glycosylation luciferase reporter, 24 h; percent of 100 nM tunicamycin response | reporter increase, % at 12.5 µM | 0.23% of 360,000 active | AID 588692;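 active means mean luciferase reporter signal, scaled so untreated is 0 and the glycosylation-blocking control 100, at or above a set limit in every replicate; inconclusive means mean reaches the limit but not every replicate does; inactive means mean below the limit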;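 further: luciferase carries N-glycosylation sites so blocking glycosylation raises the light; 0% = median of neutral control wells and 100% = median of 100 nM tunicamycin wells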
Rtt109 HAT inh – blocks Candida albicans Rtt109/Vps75 acetyltransferase activity; Q5AAJ8; purified Rtt109/Vps75, ThioGlo CoA-SH fluorescence, 4 h; inhibition, % at 34.9 µM; 0.16% of 330,000 active; AID 540336;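 active means inhibition of at least 50% in every replicate; inconclusive means best replicate reaches 50% inhibition but some replicates fall short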
Arr-AP2 CP1 – blocks beta-arrestin peptide binding to human AP2 | shares compounds with Arrestin-AP2 inh | GST-AP2 beads, FITC arrestin peptide binding, flow cytometry; GST-fused beta2-adaptin appendage, R879A mutant | inhibition, % at 10 µM | 2% of 1,300 active;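 active means inhibition above a set limit, roughly 3 SD of non-fluorescent compound noise, cut at about 38% in these data; inactive means inhibition at or below that limit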;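 further: loss of bead fluorescence from 50 nM FITC arrestin peptide bound to appendage; 0% = negative control wells and 100% = excess unlabelled arrestin peptide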
Target sequence (P63010 whole entry, looked up, the tested form may be a part, one chain of several): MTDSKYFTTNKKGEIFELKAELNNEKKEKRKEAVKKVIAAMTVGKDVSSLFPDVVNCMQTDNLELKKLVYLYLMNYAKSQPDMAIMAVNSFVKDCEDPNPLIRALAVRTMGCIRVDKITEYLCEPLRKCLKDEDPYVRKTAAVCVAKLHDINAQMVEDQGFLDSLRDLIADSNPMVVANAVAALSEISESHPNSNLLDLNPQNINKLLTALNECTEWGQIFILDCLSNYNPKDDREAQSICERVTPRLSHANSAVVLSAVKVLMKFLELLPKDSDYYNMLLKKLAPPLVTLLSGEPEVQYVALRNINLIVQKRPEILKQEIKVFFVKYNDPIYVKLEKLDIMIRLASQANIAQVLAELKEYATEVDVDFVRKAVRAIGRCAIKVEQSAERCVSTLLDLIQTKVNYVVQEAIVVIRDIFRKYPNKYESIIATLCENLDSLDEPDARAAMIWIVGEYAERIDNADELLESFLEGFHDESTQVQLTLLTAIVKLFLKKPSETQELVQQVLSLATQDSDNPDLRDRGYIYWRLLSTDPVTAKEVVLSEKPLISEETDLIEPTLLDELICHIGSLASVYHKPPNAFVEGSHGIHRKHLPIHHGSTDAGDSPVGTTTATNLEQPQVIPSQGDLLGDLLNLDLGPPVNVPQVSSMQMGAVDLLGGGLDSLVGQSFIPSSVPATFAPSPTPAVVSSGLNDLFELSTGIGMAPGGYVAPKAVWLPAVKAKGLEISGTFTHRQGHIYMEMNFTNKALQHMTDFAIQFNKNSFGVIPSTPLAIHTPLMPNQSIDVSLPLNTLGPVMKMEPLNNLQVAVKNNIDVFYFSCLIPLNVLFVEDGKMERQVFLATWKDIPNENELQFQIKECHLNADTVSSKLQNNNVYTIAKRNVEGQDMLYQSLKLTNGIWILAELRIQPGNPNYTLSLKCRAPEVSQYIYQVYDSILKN
GST-FITC bead – disrupts GST binding to glutathione beads, arrestin-AP2 artifact | shares compounds with Arrestin-AP2 inh | GST-fluorescein binding to GSH beads, fluorescence, counter-screen | inhibition, % at 10 µM | 2% of 1,300 active | AID 588338;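 active means inhibition above 50%, about 3 SD of the inhibition seen with non-fluorescent compounds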;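 further: fluorescein maleimide labelled GST captured on 4 micron glutathione beads; higher means more loss of bead fluorescence from quenching or blocked binding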
Starred values were filed as active, the others as inactive; ? = inconclusive; / = no result given; [ ] = remark or other dose.

SMILES	PfHsp90 set2	Arrestin-AP2 inh	PAX8 reporter	Env fusion inh	N-glyco inh	Rtt109 HAT inh	Arr-AP2 CP1	GST-FITC bead
CC1=NN(c2cccc(F)c2)C(=O)/C1=C/c1ccc(N(C)C)cc1	16.1	33.8	14.5	-1.9	-2.8	-6.6	/	/
C[C@@H]1CN([C@@H](C)CO)C(=O)c2cccc(NS(=O)(=O)c3ccccc3)c2O[C@@H]1CN(C)S(=O)(=O)c1cccs1	/	/	/	10.7[16.7 µM]	/	/	/	/
Cc1ccc(-c2cc(C(=O)NCCCN3CCOCC3)no2)cc1	14.9	-3.1	/	29.5	-3.8	/	/	/
CC(C)C(=O)N(c1ccc2oc(=O)sc2c1)S(=O)(=O)c1ccccc1	-1.9	25.9	/	/	2.3	13.7	/	/
O=C1CCCN1CCC1CCN(C2CC(=O)N(Cc3ccc(N4CCCC4=O)cc3)C2=O)CC1 (stereo not drawn)	0.0	19.2	/	/	-0.8	28.6	/	/
O=S(=O)(NCCOc1ccccc1F)c1ccc(Cl)cc1F	10.9	59.6*	-7.7	3.8	0.8	2.8	-2.9	-9.9
O=C1NC(=O)/C(=C/c2cccc3ccccc23)S1	-35.2	7.5	6.6	1.2	1.4	-3.7	/	/
CC(OC(=O)C1CSC2(C)CCC(=O)N12)C(=O)Nc1cccc(C#N)c1 (stereo not drawn)	/	1.2	-42.4	-12.1	2.6	-11.1	1.0	-4.9
CC(C)(C)n1nnnc1C(c1cccc(C#N)c1)N1CCN2CCCC2C1 (stereo not drawn)	-9.1	36.5	/	-74.5	1.6	23.0	/	/
O=C1Nc2ccc(NS(=O)(=O)c3cccs3)c3cccc1c23	2.1	96.3*	/	/	4.4	5.9	12.6	1.6
Cc1cccc(NS(=O)(=O)c2cccc(C(=O)NCC3(N4CCOCC4)CCCCC3)c2)c1	-0.7	-2.9	13.3	0.4	-5.9	11.9	0.1	-1.7
CCCC#Cc1ccc([C@H]2[C@H](C#N)N(S(=O)(=O)c3cccc(F)c3)[C@H]2CO)cc1	/	/	54.7	-27.8[16.7 µM]	/	/	/	/
C=CCNc1nc(C(=O)OC(C)C(=O)c2ccc(C)cc2)cs1 (stereo not drawn)	/	57.4*	-88.1	-37.9	0.5	5.5	-10.4	-4.0
NC(Cc1ccc(Cl)cc1)c1csc(NC(=O)Nc2ccccc2)n1 (stereo not drawn)	/	/	13.6	60.8*	-3.7	/	/	/
C[C@H](CO)N1C[C@H](C)[C@H](CN(C)S(=O)(=O)c2ccc(Cl)cc2)OCCCC[C@H](C)Oc2ccc(NS(=O)(=O)c3ccc(F)cc3)cc2C1=O	/	/	81.1*	-85.5[16.7 µM]	/	/	/	/
C[C@@H]1CCCCO[C@H](CN(C)C(=O)CCC(F)(F)F)[C@H](C)CN([C@H](C)CO)C(=O)c2cc(NC(=O)C3CCCCC3)ccc2O1	/	/	-7.6	17.1[16.7 µM]	/	/	/	/
C[C@H]1CN([C@@H](C)CO)C(=O)c2cc(/C=C/c3ccccc3)cnc2O[C@H]1CN(C)C	/	/	/	6.6[16.7 µM]	/	/	/	/
BrC(=C\c1ccccc1)/C=N/Nc1ccc2nncn2n1	-6.2	-6.5	-3.9	-12.1	4.3	-7.3	/	/
COc1ccc(C(=O)NNC(=O)CCCCC(=O)NNC(=O)c2ccc(OC)cc2)cc1	0.2	62.3*	-10.9	-7.1	-1.9	/	1.2	-2.5
COc1cc2nc(C3CCC3)nc(N3CCN(c4ccccn4)CC3)c2cc1OC	-2.1	-14.1	/	/	-6.5	12.3	/	/
C[C@@H]1CN([C@H](C)CO)C(=O)c2cc(NS(=O)(=O)c3ccccc3)ccc2O[C@@H](C)CCCCO[C@@H]1CN(C)Cc1ccc(C(=O)O)cc1	/	/	-6.0	-14.7[16.7 µM]	/	/	/	/
C[C@@H]1CCCCO[C@H](CN(C)S(=O)(=O)c2ccccc2)[C@H](C)CN([C@@H](C)CO)C(=O)c2cc(NC(=O)c3ccncc3)ccc2O1	/	/	8.6	-23.1[16.7 µM]	/	/	/	/
C[C@@H]1CN([C@@H](C)CO)C(=O)c2cc(NC(=O)CCCN(C)C)ccc2O[C@@H](C)CCCCO[C@@H]1CN(C)C(=O)NC1CCCCC1	/	/	/	-12.9[16.7 µM]	/	/	/	/
Cc1ccc(S(=O)(=O)Nc2ccc3c(c2)C(=O)N([C@H](C)CO)C[C@@H](C)[C@H](CN(C)Cc2ccc(Oc4ccccc4)cc2)O3)cc1	/	/	19.3	7.6[16.7 µM]	/	/	/	/
Cc1ccc(/C=C/C(=O)c2ccccc2O)cc1	6.0	7.1	-155.7	-6.7	4.3	-1.8	/	/
SMILES	PfHsp90 set2	Arrestin-AP2 inh	PAX8 reporter	Env fusion inh	N-glyco inh	Rtt109 HAT inh	Arr-AP2 CP1	GST-FITC bead
CCCCS(=O)(=O)c1sc2nc(C)cc(C)c2c1N	3.7	7.5	/	4.4	0.1	54.9*	/	/
Cc1cc2c3c(c1)C1(SCC(=O)N1c1ccc(F)cc1)C(=O)N3C(C)(C)CC2C (stereo not drawn)	7.3	7.3	/	69.5*	-7.0	14.0	/	/
CC(C)c1ccc(NC(=O)Nc2cnccn2)cc1	11.6	-6.6	-80.1	-37.0	10.9	-4.5	-2.1	-4.5
Cc1ccc(S(=O)(=O)N(C)C[C@@H]2OCCCC[C@H](C)Oc3ccc(NS(=O)(=O)c4ccc(Cl)cc4)cc3C(=O)N([C@@H](C)CO)C[C@H]2C)cc1	/	/	29.4	-62.8[16.7 µM]	/	/	/	/
C[C@H](O)C#Cc1cnc2c(c1)C(=O)N([C@@H](C)CO)C[C@H](C)[C@@H](CN(C)CC1CCCC1)O2	/	/	-8.0	-21.8[16.7 µM]	/	/	/	/
O=C(Cc1ccccc1)Nc1ccc(C(=O)NCC2COc3ccccc3O2)cc1 (stereo not drawn)	-2.2	26.8	1.3	-5.4	-1.1	1.8	/	/
O=C(CCN1C(=O)/C(=C/c2ccccc2)SC1=S)NNC(=O)c1cccnc1	-6.7	106.4*	-1.1	/	-2.0	7.5	9.9	0.7
CN(C(=O)c1ccc(NC(=O)Cc2cccc(NC(=O)C3CCCN(C(=O)CCc4ccccc4)C3)c2)cc1)C1CCCC1 (stereo not drawn)	13.0	1.3	28.9	10.3	-1.1	10.8	/	/
COc1ccc(NC(=O)Nc2ccc3c(c2)[C@@H]2C[C@H](CC(=O)N4CCc5ccccc5C4)O[C@H](CO)[C@@H]2O3)cc1	/	/	-15.2	13.5[16.7 µM]	/	/	/	/
CN(C[C@H](Cc1ccccc1)N(C[C@H](Cc1cccc2ccccc12)N(CCc1ccccc1)N=O)N=O)N=O	-3.0	0.6	39.6	35.7	-5.4	-2.6	/	/
CN(C(=O)COC(=O)c1cc(-c2ccc(Cl)s2)nc2ccccc12)C1CCS(=O)(=O)C1 (stereo not drawn)	-7.6	63.7*	25.9	4.5	-0.9	-7.1	13.3	-1.9
C[C@@H](O)C#Cc1ccc([C@@H]2[C@H](CO)N3CCCCN(C(=O)c4ccc(F)cc4)C[C@@H]23)cc1	/	/	3.4	/	/	/	/	/
C/C(=N\NC(=O)c1ccccc1Cl)c1ccccn1	0.4	14.3	2.2	-23.3	-17.2	-16.0	/	/

From PubChem
